Data from ChEMBL document CHEMBL1137569, “Pharmacomodulations around the 4-oxo-1,4-dihydroquinoline-3-carboxamides, a class of potent CB2-selective cannabinoid receptor ligands: consequences in receptor affinity and functionality” (J Med Chem, 2007).

Experiments:
[1] = biological target: T1, Cannabinoid receptor 2 (Homo sapiens, UniProt P34972); test: Displacement of [3H]CP-55940 from human CB2 receptor expressed in CHO cells; type: cell-based; set-up: concentration or dose not given beside the values
In short: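 Competitive radioligand binding on membranes from CHO cells expressing hCB2, with [3H]-CP-55,940 as tracer. Compounds were first screened at 10 µM. Ki at CB2 was then determined for those displacing more than 60% of specific binding.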

[2] = biological target: T1, Cannabinoid receptor 2; test: Inhibition of human CB2 receptor expressed in CHO cells; type: cell-based
[3] = biological target: T1, Cannabinoid receptor 2; test: Activity at human CB2 receptor expressed in CHO cells assessed as stimulated [35S]GTP-gamma-S binding relative to control; type: functional, cell-based; set-up: concentration or dose not given beside the values
[4] = biological target: T1, Cannabinoid receptor 2; test: Displacement of [3H]SR-141716A from human CB2 receptor expressed in CHO cells at 10 uM; type: cell-based
[5] = biological target: Cannabinoid receptor 1 (Homo sapiens) (UniProt P21554); test: Displacement of [3H]SR-141716A from human CB1 receptor expressed in CHO cells at 10 uM; type: cell-based
In short: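 Single-concentration (10 µM) competition screen on membranes from CHO cells expressing hCB1, with [3H]SR-141716A as radioligand. Read-out is percent displacement of the radioligand from its binding site.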

T1 sequence (P34972 whole entry): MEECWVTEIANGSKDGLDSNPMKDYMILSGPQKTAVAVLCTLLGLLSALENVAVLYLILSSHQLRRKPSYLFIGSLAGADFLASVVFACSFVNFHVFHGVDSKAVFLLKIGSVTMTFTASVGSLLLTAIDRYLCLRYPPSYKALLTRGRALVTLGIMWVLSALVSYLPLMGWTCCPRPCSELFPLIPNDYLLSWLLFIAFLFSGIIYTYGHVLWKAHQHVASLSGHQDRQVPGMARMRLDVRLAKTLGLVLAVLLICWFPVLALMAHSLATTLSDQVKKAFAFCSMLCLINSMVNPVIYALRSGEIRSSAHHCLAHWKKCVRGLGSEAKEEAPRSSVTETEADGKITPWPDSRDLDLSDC
Cannabinoid receptor 1 (Homo sapiens), sequence (P21554 whole entry): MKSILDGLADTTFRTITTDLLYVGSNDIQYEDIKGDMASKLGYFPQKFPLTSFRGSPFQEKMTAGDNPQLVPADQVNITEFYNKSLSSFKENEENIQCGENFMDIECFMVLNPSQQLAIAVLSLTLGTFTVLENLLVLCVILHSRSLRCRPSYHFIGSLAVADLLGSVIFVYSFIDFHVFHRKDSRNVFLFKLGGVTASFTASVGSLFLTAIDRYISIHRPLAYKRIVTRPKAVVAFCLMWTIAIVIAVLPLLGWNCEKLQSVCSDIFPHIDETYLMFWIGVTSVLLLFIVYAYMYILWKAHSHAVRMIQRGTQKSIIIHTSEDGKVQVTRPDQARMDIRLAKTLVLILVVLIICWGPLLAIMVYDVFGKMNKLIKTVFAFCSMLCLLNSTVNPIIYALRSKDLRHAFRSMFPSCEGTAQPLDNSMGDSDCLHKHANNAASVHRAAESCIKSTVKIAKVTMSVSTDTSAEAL

SMILES	Activity [1]	Ki [2]	Activity [3]	Activity [4]	Activity [5]
CC12CC3CC(C)(C1)CC(NC(=O)c1cn(CCN4CCOCC4)c4ccccc4c1=O)(C3)C2	95.6%	221 nM	141%		
CCCCCn1cc(C(=O)NC(C)C23CC4CC(CC(C4)C2)C3)c(=O)c2cc(Cl)ccc21 (single isomer, unassigned; (+))	97.2%		76.7%		
CCCCCn1nc(C(=O)NC23CC4CC(C)(CC(C)(C4)C2)C3)c(=O)c2ccccc21	94.6%	93 nM	109%		
CC12CC3CC(C)(C1)CC(NC(=O)c1cn(CCC4CCCCC4)c4ccccc4c1=O)(C3)C2	38.8%		157%		
CCCCCn1cc(C(=O)NC(C)C23CC4CC(CC(C4)C2)C3)c(=O)c2ccccc21 (single isomer, unassigned; (+))	64.3%		172%		
CCCCCn1cc(C(=O)NC23CC4CC(C)(CC(C)(C4)C2)C3)c(=O)c2cnccc21	95%	30.9 nM	136%		
CCCCCn1cc(C(=O)NC(C)C23CC4CC(CC(C4)C2)C3)c(=O)c2cc(Cl)ccc21 (single isomer, unassigned; (-))	87.7%		86.1%		
CCCCCn1cc(C(=O)NC(C)C23CC4CC(CC(C4)C2)C3)c(=O)c2ccc(Cl)cc21 (single isomer, unassigned; (+))	92.9%		42.7%		
CCCCCn1c(C)c(C(=O)NC(C)c2cccc3ccccc23)c(=O)c2ccccc21 (single isomer, unassigned; (-))	70.4%	> 3000 nM			
CCCCn1cc(C(=O)c2cccc3ccccc23)c(=O)c2ccccc21	77.7%	1550 nM			
CCCC(C)(C)c1ccc2c(c1)OC(C)(C)[C@@H]1CC=C(C)C[C@@H]21			201%		
CCCCCn1c(-c2ccccc2)c(C(=O)NC23CC4CC(CC(C4)C2)C3)c(=O)c2ccccc21	94.9%	338 nM	26.5%		
CCCCCn1cc(C(=O)NC23CC4CC(C)(CC(C)(C4)C2)C3)c(=O)c2cccnc21	102%	23.5 nM	124%		
O=C(c1cn(Cc2ccc(F)cc2)c2ccccc2c1=O)c1cccc2ccccc12	112%	225 nM		70%	
CCCCCn1cc(C(=O)NC2CCCc3ccccc32)c(=O)c2cc(Cl)ccc21 (single isomer, unassigned; (+))	92.8%		124%		
CC12CC3CC(C)(C1)CC(NC(=O)c1cn(CCc4ccccc4)c4ccccc4c1=O)(C3)C2	95.8%	333 nM	141%		
CCCCCn1c(C)c(C(=O)NC23CC4CC(C)(CC(C)(C4)C2)C3)c(=O)c2ccccc21	96.7%	200 nM	128%		
CCCCCn1cc(C(=O)NC23CC4CC(C)(CC(C)(C4)C2)C3)c(=S)c2ccccc21	95.7%	18.2 nM	65.6%		
CCCCCn1c(C)c(C(=O)NC(C)c2ccccc2)c(=O)c2ccccc21 (single isomer, unassigned; (-))	91.7%	663 nM	186%		
O=C(c1cn(CCCc2ccccc2)c2ccccc2c1=O)c1cccc2ccccc12	80.4%	> 2000 nM			
CCCCCn1cc(C(=O)NC(C)C23CC4CC(CC(C4)C2)C3)c(=O)c2ccc(Cl)cc21 (single isomer, unassigned; (-))	102%		53.5%		
CCCCCn1cc(C(=O)NC2CCCc3ccccc32)c(=O)c2cc(Cl)ccc21 (racemic)	98.2%		98.5%		
CCCCCn1cc(C(=O)NC23CC4CC(C)(CC(C)(C4)C2)C3)c(=O)c2ncccc21	93.4%	259 nM	170%		
CC12CC3CC(C)(C1)CC(NC(=O)c1cn(Cc4ccc(F)cc4)c4ccccc4c1=O)(C3)C2	93.2%	83.4 nM	157%		
CCCCCn1cc(C(=O)NCC23CC4CC(CC(C4)C2)C3)c(=O)c2ccccc21	87.2%	50.6 nM	155%		
CCCCCn1cc(NC(=O)CCc2ccccc2)c(=O)c2ccccc21	83.4%	1130 nM	183%		

SMILES	Activity [1]	Ki [2]	Activity [3]	Activity [4]	Activity [5]
CCCCCn1cc(NC(=O)c2cccc3ccccc23)c(=O)c2ccccc21	97.4%	265 nM	139%		
CCCCCn1cc(C(=O)NC(C)C23CC4CC(CC(C4)C2)C3)c(=O)c2ccccc21 (stereo in doubt; 24)	101%		175%		
CCCCCCC(C)(C)c1ccc(C2CC(O)CC[C@H]2CCCO)c(O)c1 (single isomer, unassigned)			230%		
CCCCCCn1cc(C(=O)c2ccc(OC)cc2)c(=O)c2ccccc21	68.8%	> 2000 nM			
CC(NC(=O)c1cn(CCN2CCOCC2)c2ccccc2c1=O)c1ccccc1 (single isomer, unassigned; (-))	66.5%	< 2000 nM			
CCCCCn1cc(C(=O)c2cccc3ccccc23)c(=O)c2ccccc21	97%	154 nM			56%
CCCCCn1cc(C(=O)c2c3ccccc3cc3ccccc23)c(=O)c2ccccc21	76.5%	1500 nM			
CCCCCn1cc(C(=O)NC2CCCc3ccccc32)c(=O)c2ccccc21 (single isomer, unassigned; (+))			183%		
CCCCCn1cc(C(=O)c2ccc3c(c2)COC3)c(=O)c2ccccc21	70.2%	> 2000 nM			
CCCCCn1cc(C(=O)NC23CC4CC(C)(CC(C)(C4)C2)C3)c(=O)c2cc(Cl)ccc21	86.7%	54.6 nM	49.6%		
O=C(c1cn(CCC2CCCCC2)c2ccccc2c1=O)c1cccc2ccccc12	78.5%	1670 nM			
CCCCCn1cc(C(=O)NC(C)C23CC4CC(CC(C4)C2)C3)c(=O)c2ccccc21 (racemic)	99.1%		156%		
O=C(c1cn(Cc2ccc(Br)cc2)c2ccccc2c1=O)c1cccc2ccccc12	93.7%	966 nM			
CCCCCn1cc(CNCCc2ccccc2)c(=O)c2ccccc21	25.9%	> 4000 nM			
O=C(NC12CC3CC(CC(C3)C1)C2)c1cn(CCN2CCOCC2)c2ccccc2c1=O	101%	152 nM			
CCCCCn1cc(C(=O)NC(C)C23CC4CC(CC(C4)C2)C3)c(=O)c2ccc(Cl)cc21 (racemic)	102%		56.3%		
CC12CC3CC(C)(C1)CC(NC(=O)c1cn(CCCc4ccccc4)c4ccccc4c1=O)(C3)C2	101%	160 nM	98.8%		
O=C(c1cn(Cc2ccccc2)c2ccccc2c1=O)c1cccc2ccccc12	100%	656 nM			
CCCCCn1c(-c2ccccc2)c(C(=O)NC23CC4CC(C)(CC(C)(C4)C2)C3)c(=O)c2ccccc21	97.2%	119 nM	27.1%		
CCCCCn1cc(C(=O)NC(C)C23CC4CC(CC(C4)C2)C3)c(=O)c2cc(Cl)ccc21 (racemic)	81.8%		97.3%		
CCCCCn1cc(C(=O)NC23CC4CC(C)(CC(C)(C4)C2)C3)c(=O)c2cccc(Cl)c21	98.7%	27.4 nM	187%		
O=C(c1cn(Cc2ccc(Cl)cc2)c2ccccc2c1=O)c1cccc2ccccc12	96.5%	1120 nM			
CCCCCn1cc(NC(=O)C23CC4CC(CC(C4)C2)C3)c(=O)c2ccccc21	99.9%	25.5 nM	120%		
CCCCCCn1cc(C(=O)c2cccc3ccccc23)c(=O)c2ccccc21	89.5%	582 nM			
CCCCCn1cc(CNC23CC4CC(CC(C4)C2)C3)c(=O)c2ccccc21	81.3%	1670 nM			
CCCCCn1cc(C(=O)NC23CC4CC(C)(CC(C)(C4)C2)C3)c(=O)c2ccc(Cl)cc21	106%	5.3 nM	51.6%		
